Published values collected from several papers.
Protocols differ between the studies behind these lines.
Target: Ephrin type-A receptor 2 (EPHA2, Homo sapiens, UniProt P29317)

O=C(c1ccc(Nc2nccc(-c3cc4ccccc4s3)n2)cc1)N1CCC(N2CCCC2)CC1
remaining binding (binding, competition with immobilised ligand; 1 µM): 65%

CN(C)C(=O)Cn1cc(-c2nc([C@@](C)(c3ccc(-c4cnc(N)nc4)cc3)C3CC3)no2)cn1
remaining binding (cell-free assay, competition with immobilised ligand; 1 µM): 100%

Nc1ncc2c(n1)-c1c([nH]c3ccc(C#CC4CC4)cc13)CCCC2
remaining binding (binding, competition with immobilised ligand; 1 µM): 100%

COc1cnc(Nc2cccc(S(N)(=O)=O)c2)nc1N1CCN(c2ccccc2)C(=O)C1
remaining binding (binding, competition with immobilised ligand; 1 µM): 99%

CN(C)c1nccc(-c2cnc3ncccn23)n1
remaining binding (binding; 1 µM): 100%

C[C@@H](c1ccc(-n2cnc3c(N)ncnc32)cc1)N1CCc2nn(C)c(Cc3ccccc3)c2C1=O
remaining binding (binding, competition with immobilised ligand; 0.1 µM): 100%

O=C(c1ccc(Nc2ncc(Cl)c(-c3cc4ccccc4s3)n2)cc1)N1CCC(N2CCCC2)CC1
remaining binding (binding, competition with immobilised ligand; 1 µM): 60%

CNC(=O)[C@@H]1CC[C@@H](n2c(-c3ccc4cnccc4c3)nc3ccc(C(=O)NCc4cccc(C(N)=O)c4)cc32)C1
remaining binding (binding, competition with immobilised ligand; 1 µM): 98%

COc1ccnn2ncc(-c3ccnc(N(C)C)n3)c12
remaining binding (binding; 1 µM): 100%

CCOCCn1cc(C(=O)Nc2ccc(-n3nc(-c4cccnc4)cc3C(F)(F)F)cn2)ccc1=O
remaining binding (cell-free assay, competition with immobilised ligand; 1 µM): 93%

CN(CCCC(F)(F)F)c1nccc(-c2cnn3ncccc23)n1
remaining binding (binding; 1 µM): 82%

FC(F)(F)Oc1cccc(-c2cnc3ccc(-c4ccncc4)nn23)c1
remaining binding (cell-free assay, competition with immobilised ligand; 5 µM): 80%

CO[C@@H](C)c1c(Nc2ccc([C@H](N(C)C(=O)C3CCS(=O)(=O)CC3)C(F)(F)F)cc2)cnc2cc(Cl)nn12
remaining binding (cell-free assay, competition with immobilised ligand; 1 µM): 100%

CN(C)c1nccc(-c2cnn3ncccc23)n1
remaining binding (binding; 1 µM): 85%

Cc1nc(C2CCN(C(=O)c3ccc(OC(F)(F)F)cc3N)CC2)c2ncc(N3CCN(C)CC3)cc2n1
remaining binding (cell-free assay, competition with immobilised ligand; 1 µM): 100%

CN(c1nccc(-c2cnn3ncccc23)n1)C1CC1
remaining binding (binding; 1 µM): 99%

C[C@H](c1ccc(F)cc1)N(Cc1cccc(C(=O)O)c1)C(=O)c1cnc2ccccc2c1
remaining binding (cell-free assay, competition with immobilised ligand; 1 µM): 100%

O=C(NCC1CCOCC1)c1n[nH]cc1NC(=O)c1c(F)cccc1F
remaining binding (binding, competition with immobilised ligand; 1 µM): 100%

C[C@@H]1CN(c2ccc3ncc(-c4ccc5[nH]nc(C6CC6)c5c4)n3n2)C[C@H](C)O1
remaining binding (binding, competition with immobilised ligand; 50 nM): 86%

C[C@@H]1CN(c2cc(-c3n[nH]c4ccc(OC5(C)CC5)cc34)ncn2)C[C@H](C)O1
remaining binding (cell-free assay, competition with immobilised ligand; 0.1 µM): 72%

Cc1cnc(Nc2ccc(C(=O)N3CCC(N4CCCC4)CC3)cc2)nc1-c1cc2ccccc2s1
remaining binding (binding, competition with immobilised ligand; 1 µM): 26%

C[C@@H]1CCN(c2nccc(-c3cnn4ncccc34)n2)C1
remaining binding (binding; 1 µM): 93%

CCC(=N\O)/C(C)=C/c1ccc(F)cc1
remaining binding (cell-free assay, competition with immobilised ligand; 1 µM): 84%

C=CC(=O)N1CCC(C(=O)NCC(=O)N2CCN(c3nc(-c4cnc(N)nc4C(F)F)nc(N4CCOCC4)n3)CC2)CC1
remaining binding (binding, competition with immobilised ligand; 1 µM): 95%

Cc1cc(C)c(-n2ccn3nc(-c4cccnc4)cc23)cc1NC(=O)c1cc(C#N)cc(S(F)(F)(F)(F)F)c1
remaining binding (cell-free assay, competition with immobilised ligand; 0.1 µM): 79.6%

N[C@@H]1CCN(c2nccc(-c3cnn4ncccc34)n2)C1
remaining binding (binding; 1 µM): 100%
